Values belong to the compound of their own block, whether it stands above or below them.
What was measured:
THP-1 = test: Cytotoxicity against human THP1 cells assessed as reduction in cell viability after 120 hrs by alamar blue assay; format: cell-based; details: THP-1, 120 h
Method in brief: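 THP-1 cells were seeded at 2 × 10^4/well in RPMI-1640 + 10% FCS with 20 ng/mL PMA and differentiated for 72 h (37 °C, 5% CO2). Serial 2-fold dilutions from 10 mM DMSO stocks were added for 120 h. Alamar Blue was then added for 3 h, and fluorescence was read at ex 536 / em 588 nm as % of untreated control. n = 2 biological replicates; doxorubicin control.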

Paenibacillus larvae = test: Antibacterial activity against Paenibacillus larvae ATCC 9545 assessed as reduction in microbial growth by CLSI based broth microdilution method; format: functional
Method in brief: (§1)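 MIC by broth microdilution following CLSI guidelines; strains propagated in ISP-2 medium. Compounds added from a 0.125 mg/mL DMSO stock, highest final concentration 6.9 μg/mL, then serial 2-fold dilutions with DMSO diluted alongside. Tetracycline served as positive control for both strains.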

Staphylococcus aureus = test: Antibacterial activity against Staphylococcus aureus INCAS0039 assessed as reduction in microbial growth by CLSI based broth microdilution method; format: functional; method in brief: as §1
Leishmania infantum = test: Antileishmanial activity against intracellular amastigote stage of Leishmania infantum MHOM/MA/67/ITMAP-263 infected in THP1 cells after 120 hrs by giemsa-staining based inverted microscopic mehod; format: functional, organism-based; details: MHOM/MA/67/ITMAP-263, THP-1, 120 h
Method in brief: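 THP-1 monocytes seeded at 2 × 10^4/well and differentiated to macrophages with 20 ng/mL PMA for 72 h (37 °C, 5% CO2). They were then infected with late-stage promastigotes (2 × 10^5/well; promastigotes grown in M199 + 10% FCS, 28 °C). Extracellular parasites were removed after 24 h, and 2-fold serial dilutions from 10 mM DMSO stocks were added for 120 h. Cells were methanol-fixed and Giemsa-stained, and amastigotes per macrophage were counted microscopically as % of untreated control. IC50 from a variable-slope fit; n = 2 biological replicates; miltefosine control.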

SMILES: COc1cccc2c1C(=O)c1c(O)c3c(c(O)c1C2=O)C[C@@](O)(C(=O)CO)C[C@@H]3O[C@H]1C[C@H](N)[C@H](O)[C@H](C)O1 [DOXORUBICIN]
IC50 (THP-1): 1.8 µM

MIC (Staphylococcus aureus): 0.05 µg/mL
SMILES: CN(C)[C@@H]1C(O)=C(C(N)=O)C(=O)[C@@]2(O)C(O)=C3C(=O)c4c(O)cccc4[C@@](C)(O)[C@H]3C[C@@H]12 [TETRACYCLINE]
MIC (Paenibacillus larvae): 7.76 µM

IC50 (Leishmania infantum): 2.4 µM
SMILES: CCCCCCCCCCCCCCCCOP(=O)([O-])OCC[N+](C)(C)C [MILTEFOSINE]
